Experimental data published in PubChem BioAssay AID588734 (Vanderbilt Specialized Chemistry Center, 2011).
Calls of active or inactive are those of the source.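 The calls were made as follows: active = compound moving the glutamate curve by at least twofold either way, or glutamate peak under 75% or over 125%; inactive = the rest.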

Biological target: Metabotropic glutamate receptor 4 (Rattus norvegicus) (UniProt P31423)
Experiment: rat mGlu4 allosteric modulation, glutamate curve shift, profiling panel, selectivity assay for mGlu5 PAM project, thallium flux, HEK/GIRK cells (AID 588734)
Conditions: glutamate CRC shift, at 10 µM; Emax: measured here: glutamate max response with compound
How it was run: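 Material: HEK/GIRK cells stably expressing rat mGlu4 receptor | Reagent: Glutamate concentration-response curve as agonist stimulus | Dosing: Single test compound dose, 10 µM final | Schedule: Dye loading for 45 min at 37 °C | Signal: Thallium influx measured as slope of dye fluorescence | Control set: Compound-free glutamate curve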

Chain of Metabotropic glutamate receptor 4 (Rattus norvegicus) (P31423 whole entry, looked up): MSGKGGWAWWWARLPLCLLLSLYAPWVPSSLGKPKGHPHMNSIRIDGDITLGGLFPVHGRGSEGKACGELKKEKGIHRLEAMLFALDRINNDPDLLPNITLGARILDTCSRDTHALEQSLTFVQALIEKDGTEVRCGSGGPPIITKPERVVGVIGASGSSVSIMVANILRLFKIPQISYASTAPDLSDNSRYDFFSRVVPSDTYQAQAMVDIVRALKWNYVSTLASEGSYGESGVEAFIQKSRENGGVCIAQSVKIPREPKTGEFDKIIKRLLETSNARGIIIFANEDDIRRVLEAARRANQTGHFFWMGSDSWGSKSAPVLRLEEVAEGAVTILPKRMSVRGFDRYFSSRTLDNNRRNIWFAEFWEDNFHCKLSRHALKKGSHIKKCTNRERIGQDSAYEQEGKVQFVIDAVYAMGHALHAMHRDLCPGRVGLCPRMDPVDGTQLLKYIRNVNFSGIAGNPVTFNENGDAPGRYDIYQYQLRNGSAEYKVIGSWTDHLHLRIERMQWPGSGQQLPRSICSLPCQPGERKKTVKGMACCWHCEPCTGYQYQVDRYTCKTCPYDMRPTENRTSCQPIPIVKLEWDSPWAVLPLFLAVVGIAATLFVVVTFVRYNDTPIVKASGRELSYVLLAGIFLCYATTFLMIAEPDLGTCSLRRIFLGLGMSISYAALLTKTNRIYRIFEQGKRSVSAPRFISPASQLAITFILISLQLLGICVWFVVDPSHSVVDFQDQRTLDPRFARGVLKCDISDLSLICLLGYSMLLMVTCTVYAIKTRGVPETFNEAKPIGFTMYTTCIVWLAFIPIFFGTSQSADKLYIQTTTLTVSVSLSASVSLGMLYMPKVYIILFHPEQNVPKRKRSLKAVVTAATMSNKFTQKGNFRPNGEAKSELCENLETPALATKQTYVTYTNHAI

Row | Structure (SMILES) | Emax | fold shift
1 | C[C@@H](NC(=O)c1ccc(C#Cc2cccc(F)c2)cn1)C(C)(C)O | 90% | 0.88 (inactive)
2 | CC1(NC(=O)c2ccc(C#Cc3cccc(F)c3)cn2)COC1 | 93% | 1 (inactive)
